# Compound activity as filed in PubChem BioAssay.
# KCNQ1 block = inhibitors of human KCNQ1 channel, primary screen, cell-based, thallium flux, high-throughput | B-score at 10 µM | AID 2642, 2010 | CHO-K1 KCNQ1, FluxOR thallium flux fluorescence; active compounds read high | 1.3% of 310,000 active | Potassium voltage-gated channel subfamily KQT member 1 (Homo sapiens), P51787;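 active means compounds whose thallium flux B-score, printed positive for inhibition, exceeds three library SD while starting fluorescence stays within three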;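 further: channel opened by potassium depolarization with thallium stimulus after 20 min compound exposure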
# KCNK9 inh = KCNK9 potassium channel inhibitors, primary screen, HEK293 cells, thallium flux | 1.2% of 310,000 active | B-score at 10 µM | Potassium channel subfamily K member 9 (Homo sapiens), Q9NPC2 | FluxOR thallium flux fluorescence; active compounds read low;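 active means ratio B-score over 3 SD below the library mean, with starting fluorescence within 5 SD of its mean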;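 further: negative B-score means less thallium flux so channel inhibition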
# Kir21 inh = inhibitors of mouse Kir2.1 inward-rectifier potassium channel; Inward rectifier potassium channel 2 (Mus musculus), P35561; HEK293-Kir2.1, FluxOR thallium flux fluorescence; active compounds read low; B-score at 10 µM; 0.85% of 310,000 active; AID 1672, 2009;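 active means fluorescence ratio B-score at or below minus 3 SD of library scores, with starting-brightness B-score within 2 SD, cut at about -4.2 in these data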;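 further: channel flux triggered by added potassium and thallium sulfate stimulus; B-score of peak minus minimum fluorescence over baseline after thallium stimulus; more negative B-score means stronger Kir2.1 block with less thallium influx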
# hERG rescue = hERG rescue from dofetilide block, primary screen, cell-based, CHO-hERG, FluxOR thallium flux, dofetilide IC70; Voltage-gated inwardly rectifying potassium channel KCNH2 (Homo sapiens), Q12809; dofetilide IC70 present; activation (rescue from dofetilide block), less the hit threshold, % at 10 µM; 0.51% of 310,000 active; AID 1511, 2009;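 active means activation above the mean of controls blocked by dofetilide plus 5 SD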;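 further: thallium influx through hERG after potassium depolarization seen as dye fluorescence rise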
# KCNQ1 act = potentiators or activators of KCNQ1 channel, primary screen, cell-based, thallium flux, high-throughput. Potassium voltage-gated channel subfamily KQT member 1 (Homo sapiens), P51787. CHO-K1 KCNQ1, thallium flux FluxOR fluorescence; active compounds read high. B-score at 10 µM. 0.35% of 310,000 active. AID 2648, 2010;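 active means fluorescence ratio B-score, a plate-corrected score, at least three library SD, with initial intensity B-score within 5 SD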
#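 Test system: CHO-K1 cells stably expressing KCNQ1 / Medium: assay buffer / Also added: depolarizing K+/Tl+ stimulus, K2SO4 and Tl2SO4 each 12.5 mM in 5x stock / Incubation: 90 min dye loading and 20 min compound exposure, both at room temperature / Signal: thallium influx via FluxOR fluorescence, kinetic imaging / Evaluation: B score of baseline-normalized fluorescence ratio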
# KCNK3 inh = human KCNK3 channel inhibitors, primary screen, CHO cells, FluxOR thallium flux, B-score; Potassium channel subfamily K member 3 (Homo sapiens), O14649; FluxOR fluorescence; active compounds read low; B-score at 10 µM; 0.84% of 340,000 active;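 active means B-score under library mean minus 4 SD, starting fluorescence ratio at most library mean plus 5 SD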;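 further: more negative B-score means stronger inhibition of thallium flux through KCNK3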
# Target sequence (O14649 whole entry, looked up): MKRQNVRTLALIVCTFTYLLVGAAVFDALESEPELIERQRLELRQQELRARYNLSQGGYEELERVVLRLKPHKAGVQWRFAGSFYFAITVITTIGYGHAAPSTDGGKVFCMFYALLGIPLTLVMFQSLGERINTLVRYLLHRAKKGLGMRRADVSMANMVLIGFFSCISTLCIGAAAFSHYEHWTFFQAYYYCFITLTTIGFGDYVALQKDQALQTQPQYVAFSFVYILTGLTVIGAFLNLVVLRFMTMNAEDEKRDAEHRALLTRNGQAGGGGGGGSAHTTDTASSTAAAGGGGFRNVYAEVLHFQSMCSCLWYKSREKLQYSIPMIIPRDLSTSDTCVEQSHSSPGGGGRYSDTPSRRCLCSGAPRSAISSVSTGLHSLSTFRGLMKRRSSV
# KCNK3 inh conf = retest of human KCNK3 channel inhibitors, confirmation, CHO cells, FluxOR thallium flux, triplicate; shares compounds with KCNK3 inh; FluxOR fluorescence; 0% buffer, 100% carvedilol maximal block; ratio percent of control, % at 10 µM; 99% of 2,400 active; AID 651638, 2012;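 active means ratio percent of control, averaged over triplicates, above buffer control mean plus 5 SD, cut at about 64% in these data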;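 further: ratio is the fluorescence rise from min to max over baseline after thallium stimulus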
# KCNK3 uninduced = thallium flux inhibition in non-induced cells, primary screen, counter-screen for KCNK3 inhibitor project, cell-based, non-induced KCNK3 line, FluxOR thallium, triplicate; shares compounds with KCNK3 inh; non-induced KCNK3 parental cells; active compounds read low; thallium flux ratio (lower = more inhibition) at 10 µM; 40% of 2,400 active;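 active means thallium flux ratio, averaged over three wells, more than 5 SD below the buffer control mean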;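 further: host cells are CHO cells without KCNK3 induction; ratio is peak minus trough fluorescence over baseline then normalized to buffer controls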
# Numbers without * were called inactive; i = inactive; nt = no result shown. Sampled rows, rich in hits. Any-hit rate of the full collection: about 3.7%.
SMILES,KCNQ1 block,KCNK9 inh,Kir21 inh,hERG rescue,KCNQ1 act,KCNK3 inh,KCNK3 inh conf,KCNK3 uninduced
COc1cccc(CN(C)C(=O)c2ccccc2Sc2ccccc2C#N)c1OC,i,i,-1.41,-13.6,i,-8.74*,98.3*,i
Cc1csc2ncnc(N3CCN(C(=O)Nc4ccc(OC(F)(F)F)cc4)CC3)c12,i,i,0.81,-19.7,i,-9.74*,108.7*,0.157*
Cc1cc(-c2c(C)[nH]n(-c3ccccc3)c2=O)n[nH]1,i,i,-0.11,-7.1,i,i,nt,nt
COc1cccc2cc(C(C)N(CCCN3CCOCC3)C(=S)Nc3ccc(C)cc3)oc12 (stereo not given),i,i,0.38,-8.7,i,-9.5*,105.3*,i
CCOc1ccc(CNc2nnnn2C)cc1,i,i,-0.56,-9.5,i,i,nt,nt
CCCC(c1nnnn1Cc1cccs1)N1CCN(c2nc3ccccc3s2)CC1 (stereo not given),i,-8.07*,0.63,-1.8,i,-8.89*,103.7*,i
CCOC(=O)N1CCC(=NNC(=O)c2ccccc2F)CC1,nt,nt,nt,nt,nt,i,nt,nt
C=CCc1cccc(/C=N/NC(=O)c2ccccc2OC)c1O,i,-7.68*,-0.02,-10.7,i,-9.49*,94.3*,i
O=C(c1ccccc1)C1CCN(c2ncccc2[N+](=O)[O-])CC1,i,i,-0.91,-10.4,i,-8.81*,84.7*,i
CC(=O)Nc1cccc(NC(=O)CSc2ncc(-c3ccc(Cl)cc3)n2Cc2ccco2)c1,7*,i,-0.48,-26.6,i,-10.6*,119.3*,0.143*
CS(=O)(=O)N(CC(=O)O)c1ccc(C23CC4CC(CC(C4)C2)C3)cc1,i,i,-1.81,-6.8,i,i,nt,nt
CCc1ccccc1NC1c2ccccc2C(=O)N1Cc1ccco1 (stereo not given),i,i,-0.82,-11.1,i,i,nt,nt
Cc1ccc2nc(NC(=O)c3ccco3)sc2c1,i,i,-0.2,-13.3,i,i,nt,nt
COc1cccc(CN(C)C(=O)c2ccc(COc3ccc(Cl)cc3)cc2)c1OC,i,i,-0.85,-14.5,i,-11.2*,134.0*,0.148*
O=[N+]([O-])c1ccccc1N(CC1CO1)S(=O)(=O)c1ccccc1 (stereo not given),i,i,-1.01,-8.0,i,i,nt,nt
Cc1cccc(Nc2nc(N)c([N+](=O)[O-])c(N3CC(C)OC(C)C3)n2)c1 (stereo not given),i,i,0.68,-10.1,i,-8.96*,88.3*,i
COc1ccccc1C(=O)Nc1cccc(NC(=O)c2ccccc2OC)n1,i,i,0.37,-8.3,i,-10.8*,112.7*,i
O=C1ON=C(c2ccc(Cl)c([N+](=O)[O-])c2)/C1=C/c1cccc([N+](=O)[O-])c1O,nt,nt,nt,nt,nt,i,nt,nt
Cn1ccs/c1=N\C(=O)Nc1cccc(Cl)c1,i,i,0.56,-0.4,i,i,nt,nt
O=C(O)c1ccccc1NSc1ccccc1[N+](=O)[O-],i,i,0.23,-3.8,i,i,nt,nt
CCN(CC)C(=O)C(Oc1ccc(S(=O)(=O)N2CCCC2)cc1[N+](=O)[O-])c1ccccc1 (stereo not given),i,-7.14*,1.99,-3.3,i,-11.3*,98.0*,i
CC(=O)Nc1ccc(Nc2cc(C)nc3c(-c4ccccc4)c(C)nn23)cc1,i,i,2.5,-6.0,i,i,nt,nt
CCCn1c(=O)c(C(=O)Nc2ccccc2C(=O)OC)c(O)c2ccccc21,i,i,0.49,-3.3,i,-9.62*,97.7*,i
C[C@H]1CN([C@@H](C)CO)C(=O)c2cc(NS(=O)(=O)c3ccc(Cl)cc3)ccc2O[C@@H]1CN(C)CC1CCCCC1,nt,nt,nt,nt,nt,-13.3*,93.3*,i
COc1ccc(C)cc1N(CC(=O)Nc1ccc2c(c1)OCCO2)S(C)(=O)=O,i,i,0.26,-6.4,i,i,nt,nt
SMILES,KCNQ1 block,KCNK9 inh,Kir21 inh,hERG rescue,KCNQ1 act,KCNK3 inh,KCNK3 inh conf,KCNK3 uninduced
CCCC1=C(C(=O)OCC)C(c2cc(Cl)cc(OC)c2OCc2ccccc2)NC(=O)N1 (stereo not given),i,i,0.29,-9.7,i,i,nt,nt
NS(=O)(=O)c1ccc(NC(=O)Cn2ncc3c2-c2ccccc2OC3)cc1,i,i,1.23,-5.8,i,i,nt,nt
CC(=O)Nc1ccc(C(=O)OCC(=O)NCc2ccc(Cl)cc2)cc1,i,i,0.2,-6.7,i,nt,nt,nt
CN1CCN(C2=C(Cl)C(=O)c3ccccc3C2=O)CC1,nt,nt,nt,nt,nt,-14.3*,160.0*,0.0567*
Cc1cccc(NC(=O)COc2ccc(-c3nn(C)c(=O)c4ccccc34)cc2)c1,6*,i,0.28,-7.3,i,-11.8*,100.3*,i
CCC(C)[C@H](NC(=O)N1CC(=O)Nc2ccccc21)C(=O)N1CCC(C(=O)O)CC1 (stereo not given in full),i,i,0.11,-8.5,i,i,nt,nt
Cc1csc(SCC(=O)c2cc(C)n(Cc3cccs3)c2C)n1,i,i,-0.93,-7.3,i,-9.5*,132.7*,0.139*
COc1ccccc1C(CNC(=O)C1CC(=O)N(Cc2ccc(C)cc2)C1)N1CCCC1 (stereo not given),i,i,-0.41,-7.8,i,i,nt,nt
CC(=O)N1c2ccc(S(=O)(=O)N3CCC(C(=O)N4CCN(c5cc(Cl)ccc5C)CC4)CC3)cc2CC1C (stereo not given),6*,i,-0.86,-6.2,i,-9.53*,107.7*,i
CCc1ccc(NC(=S)Nc2cc(OC)c(NC(=O)C(C)C)cc2OC)cc1,i,i,-0.06,-12.1,i,i,nt,nt
CC(=O)c1cn(CCOc2ccc(F)cc2)c2ccccc12,i,i,-2.39,-7.4,i,-8.96*,104.0*,i
Cc1cccc(NC(=O)c2ccc(C(=O)c3ccccc3)cc2)n1,i,i,0.64,-16.6,i,i,nt,nt
